Sampled rows, rich in hits. Any-hit rate of the full collection: about 2.6%.
Xi reactivation: activators of X-chromosome reactivation in mouse fibroblasts | AID 743238 | XiGFP mouse fibroblasts, % GFP-positive cells imaging, 3 d; cells co-treated with 5-aza-dC sensitizer; scaled so ellipticine positive control = 100% | 360,000 compounds, 0.055% hits | activation, % at 7.58 µM;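 active = mean normalized replicate activation at least 10% and every replicate at or above 10%; inconclusive = only one of the two criteria met; inactive = mean below 10% and not all replicates reach 10%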;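 also: 0% = median of on-plate neutral control wells and 100% = ellipticine 6 µM median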
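System: XiGFP fibroblasts, SV40-immortalized. Medium: DMEM plus 5-aza-dC sensitizer. Doses: single point. Timing: 3 d treatment, 15 min room-temperature fixation. Control set: ellipticine 6 µM.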
Vif imaging: blocks HIV Vif function. HEK293T cells, Vif self-association by quenched fluorescence, imaging, 24 h. 340,000 compounds, 0.35% hits. inhibition, % at 7.49 µM. AID 602346; in the data active = inhibition above about 50%, passing the limit was not always enough; inconclusive = no clear call, values can overlap the other calls; inactive = below about 31%
MITF act: increases MITF-driven TRPM1 promoter luciferase signal | SK-MEL-5 TRPM1-promoter luciferase, 24 h; % of positive control, neutral wells = 0 | activation, % at 12.5 µM | 300,000 compounds, 0.75% hits | AID 588334;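 active = mean activation of at least 80% with every replicate also reaching 80%; inconclusive = mean reaches 80% but some replicate falls short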;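 also: 0% = neutral control wells and 100% = parthenolide positive control wells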
esBAF inh: inhibitors of esBAF chromatin remodeling in mouse ES cells; Bmi1-luciferase knock-in reporter, 24 h; 100% = twice the neutral-well signal; reporter increase, % at 12.5 µM; 350,000 compounds, 2% hits; AID 602393; in the data active = activation above about 40%; inconclusive = no clear call, values can overlap the other calls;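 also: 0% = median of the plate's neutral control wells and 100% = double that signal; a rise in the Bmi1 reporter signal indicates esBAF inhibition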
Wnt bcat act: activators of Wnt/beta-catenin signaling. activation, % at 9.35 µM. Wnt/beta-catenin reporter cell assay, activator, plate reader. AID 743398. 300,000 compounds, 1.2% hits; in the data active = activation above about 30%, passing the limit was not always enough; inconclusive = no clear call, values can overlap the other calls;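 also: 0% = neutral control wells and 100% = positive control wells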
* = called active by the depositor; ? = inconclusive; nt = no result shown; ! = a repeat was not active.

SMILES	Xi reactivation	Vif imaging	MITF act	esBAF inh	Wnt bcat act
Cn1cc(C2=C(c3ccc(Cl)cc3Cl)C(=O)NC2=O)c2ccccc21	59*	nt	-8	-14	11
COC(=O)Nc1c(-c2ccccc2)nc2ccccn12	nt	4	-7	3	nt
COc1ccc2c3c([nH]c2c1)[C@H](CO)N(Cc1ccccn1)CC31CN(Cc2cccc(F)c2)C1	0	nt	nt	nt	nt
Nc1c(C(=O)Nc2ccc3c(c2)OCCO3)nnn1Cc1ccc(Cl)cc1	0	2	130*	114*	44*
Nc1ccc(C#Cc2ccccc2)cc1	nt	3	-15	11	nt
Cc1ccc(-c2nn(-c3ccccc3)cc2/C=N/O)cc1	0	nt	92*	14	3
Cc1ccc(C(=O)NNC(=S)NC(=O)c2ccco2)cc1	0	9	-1	nt	-1
COc1ccc([C@H]2CC(=O)C=C(c3ccc(OC)cc3OC)C2)cc1	0	55*	4	0	-11
COc1ccccc1Nc1nc(C)cs1	nt	1	89*!	16	0
Cn1c2ccccc2c(=O)c2c(=O)n(-c3ccc(F)cc3)c(-c3cccs3)nc21	0	-3	12	nt	51*
C=CCN1C(=O)/C(=C2/Sc3ccc(OC)cc3N2C)SC1=NCc1ccccc1	0	39	10	3	nt
O=C(C[C@@H]1CC[C@H]2NC[C@H](O)COC[C@@H]2O1)NCCN1CCCC1	0	nt	nt	nt	nt
Cc1nn(-c2ccccc2)c(C)c1Cc1ccc(O)cc1	0	-3	66	88*	8
Cn1cc(-c2ccccc2C(N)=O)c(=O)c2cc(Cl)ccc21	0	-5	-11	-8	-1
COc1ccccc1C(=O)Nc1cc2ccccc2oc1=O	nt	16	10	10	nt
c1ccc(-c2ccc(-c3ccccc3)[nH]2)cc1	0	10	46	72*	0
COc1ccc2c3c(n(C)c2c1)[C@@H](CO)N(C(=O)CC1CC1)CC31CN(C(=O)CC2CC2)C1	0	nt	nt	nt	nt
COc1cc(SC)ccc1C(=O)Nc1cccc(C2OCCCO2)c1	0	-11	75	68*	-5
COc1ccc(Cn2c(-c3ccc(OC)cc3)nc3ccccc32)cc1	nt	-2	5	nt	0
N/C(=N\OC(=O)c1ccc(Cl)cc1Cl)c1ccncc1	0	7	nt	nt	35*
O=C(Cc1ccccc1F)Nc1nc(-c2cccs2)cs1	nt	-1	45	nt	30
O=C(Nc1ccc2c(c1)OCCO2)c1cc2sccc2n1Cc1ccc(F)cc1	nt	-8	22	28	5
COc1ccccc1S(=O)(=O)N[C@@H]1C=C[C@@H](CC(=O)NCc2cc(F)cc(F)c2)O[C@@H]1CO	0	nt	nt	-2	nt
Cc1ccc(NC(=O)Nc2ccc3c(c2)CCC3)cc1	1	-1	?	nt	2
Cc1nc2ccc(C(=O)OCc3ccccc3Br)cc2nc1C	nt	0	71	102*	0
SMILES	Xi reactivation	Vif imaging	MITF act	esBAF inh	Wnt bcat act
CC=Cc1ccc2n(c1=O)C[C@H]1[C@H](CO)[C@@H](C(=O)N(C)C)N(Cc3cccc(F)c3)[C@@H]21 (mixture of isomers)	0	nt	nt	-3	nt
CCCCSc1nc2c(cnn2-c2ccccc2)c(=O)n1N	0	0	58	nt	18
N=c1oc2ccccc2cc1C(=O)Nc1cccc(F)c1	0	-3	6	-2	15
COc1ccc(CN(C(=O)c2cc3ccccc3oc2=O)C2CCS(=O)(=O)C2)cc1OC (configuration not stated)	0	7	73	62*	22
Oc1ccc(/C=N/Nc2ccc(C(F)(F)F)cn2)c(O)c1	0	6	-1	nt	5
COc1cc2c(OC(C)=O)c3c(c(-c4ccc5c(c4)OCO5)c2cc1OC)C(=O)OC3	nt	173*	nt	-32	-2
C[C@@H]1CN([C@H](C)CO)C(=O)c2cccc(NC(=O)Nc3ccc4c(c3)OCO4)c2O[C@H]1CN(C)Cc1ccc2c(c1)OCO2	0	nt	nt	6	nt
CCOc1nc(Nc2ccccc2F)nc(OCC)n1	0	-14	nt	-1	0
CCOC(=O)c1cnc(-c2ccccc2)nc1N(C)C	nt	-4	31	75*	nt
Cc1ccc2oc(-c3cccc(NC(=S)NC(=O)c4cccs4)c3)nc2c1	0	0	12	nt	22
CCc1ccc(-c2ccc(SCc3ccccn3)nn2)cc1	0	11	71	63*	13
O=C(Nc1cccc(Cl)c1)c1ccc2sc([C@@H]3O[C@H](CO)[C@H](O)[C@H](O)[C@H]3O)nc2c1	0	-11	nt	4	nt
CC(C)(C)C(=O)N/C(N)=N/c1nc2ccccc2o1	0	-4	?	15	65*
Cc1ccc(-c2nc3ccccc3[nH]2)cc1NC(=S)NC(=O)c1ccccc1Br	nt	-20	14	58*	0
Cc1cc(/C=N/NC(=O)c2ccoc2C)cc(C)c1O	0	nt	nt	69*	0
O=C(c1cc(COc2ccc(F)cc2Cl)on1)N1C[C@H]2CC[C@H]1C2	0	-15	78	43*	0
COc1ccc(C(=O)Nc2ccc(C3CC3(Cl)Cl)cc2)cc1 (configuration not stated)	0	-3	37	91*	-1
O=C(O)c1cccc(N/N=C/c2cc(Br)cc(Br)c2O)c1	0	0	21	77*	nt
O=C(Cc1ccccc1)Nc1nc(-c2cccs2)cs1	nt	-12	?	65*	0
COc1ccc(S(=O)(=O)Nc2cc3c(C(C)=O)c(C)oc3c3ccccc23)cc1	nt	102*	-39	-8	-17
Cc1ccccc1S(=O)(=O)N1CC[C@@H]2[C@@H](CO)N(C)c3ccc(-c4ccc(F)cc4)cc3[C@@H]21	0	nt	nt	-4	nt
Cc1noc(C(=O)Nc2ccc3c(c2)OCO3)c1Cl	0	nt	55	51*	12
C/C(=N\NC(=O)c1ccccc1O)C1C(=O)c2ccccc2C1=O	nt	-11	13	81*	nt
COCC#Cc1ccc([C@H]2[C@H]3CN(C(=O)c4cccnc4)CC(=O)N3[C@H]2CO)cc1	0	nt	nt	nt	nt
C/C(=N\Nc1cccc(C(=O)O)c1)c1ccc(Cl)s1	0	0	68	73*	16
Cc1cc(C(=O)COC(=O)c2ccc(O)cc2)c(C)n1CC(F)(F)F	0	4	nt	95*	51*
CN1C(=O)c2cc(NC(=O)C3CC3)ccc2OC[C@H]2O[C@@H](CC(=O)NCc3ccccc3F)CC[C@@H]21	0	nt	nt	nt	nt

Compound activity: PubChem BioAssay, Broad Institute
